Data published in ChEMBL document CHEMBL4334447, “Discovery of 4-Aminoquinoline-3-carboxamide Derivatives as Potent Reversible Bruton's Tyrosine Kinase Inhibitors for the Treatment of Rheumatoid Arthritis” (J Med Chem, 2019).
≈ marks a conversion by molar mass, not a printed value.

Columns and labels:
[1] = Kinetic aqueous solubility of the compound in pH 7.4 phosphate buffered saline incubated for 24 hrs under shaking condition by HPLC analysis; type: physicochemical; conditions: read-out: Kinetic_solubility
Outline: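 Dry powder shaken 24 h at 25 °C in 0.1 M phosphate buffer, pH 7.4, then filtered through a 0.45 µm membrane. Concentration determined by HPLC against a standard of the compound in DMSO. Mean of three separate assays in triplicate.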

[2] = target: Tyrosine-protein kinase BTK (Homo sapiens, UniProt Q06187); assay: Reversible inhibition of FAM-labeled peptide binding to full-length human N-terminal GST-tagged BTK (2 to 659 residues) expressed in baculovirus infected Sf21 insect cells at preincubated for 10 mins followed by FAM-labeled peptide addition and measured by off-chip mobility shift assay
Chain of Tyrosine-protein kinase BTK (Q06187 whole entry, the tested form may be a part): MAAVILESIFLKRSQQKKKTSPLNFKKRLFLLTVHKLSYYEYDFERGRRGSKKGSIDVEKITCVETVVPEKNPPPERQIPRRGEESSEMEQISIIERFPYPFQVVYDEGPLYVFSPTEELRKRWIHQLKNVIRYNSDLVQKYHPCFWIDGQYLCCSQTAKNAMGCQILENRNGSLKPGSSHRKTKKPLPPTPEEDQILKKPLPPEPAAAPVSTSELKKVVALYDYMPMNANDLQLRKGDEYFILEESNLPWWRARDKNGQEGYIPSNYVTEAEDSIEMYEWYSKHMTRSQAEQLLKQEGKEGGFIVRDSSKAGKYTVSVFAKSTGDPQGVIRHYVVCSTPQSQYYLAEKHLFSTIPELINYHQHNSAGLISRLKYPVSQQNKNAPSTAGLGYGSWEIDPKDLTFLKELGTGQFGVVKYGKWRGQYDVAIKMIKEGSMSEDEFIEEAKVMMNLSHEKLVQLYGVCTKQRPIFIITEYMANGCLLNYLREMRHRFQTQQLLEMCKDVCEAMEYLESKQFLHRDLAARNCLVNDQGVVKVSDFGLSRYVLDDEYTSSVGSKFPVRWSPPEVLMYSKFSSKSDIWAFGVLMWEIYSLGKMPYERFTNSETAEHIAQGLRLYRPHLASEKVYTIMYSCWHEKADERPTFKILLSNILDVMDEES

Cc1cc2cn[nH]c2cc1-c1ccc(F)c2c(N)c(C(N)=O)cnc12
solubility kinetic at 24 h [1]: 5.2 µg/mL (≈ 15.5 µM) | IC50 [2]: 11.6 nM
